Published values collected from several papers.
Lines come from different studies, so protocols differ.
Target: Phosphatidylinositol 4-phosphate 5-kinase type-1 alpha (PIP5K1A, Homo sapiens, UniProt Q99755)

Compound | test | conditions | quantity | value
C[C@]1(O)CCCN(c2nc(Nc3ccc(S(=O)(=O)N[C@H]4CC[C@H](CN5CCN(c6ccc(C7CCC(=O)NC7=O)cc6F)CC5)CC4)cc3Cl)ncc2C(F)(F)F)C1 (stereo partly shown) | binding, competition with immobilised ligand | 1 µM | remaining binding | 93%
C=CC(=O)N1CCC([C@@H]2CCNc3c(C(N)=O)c(-c4ccc(Oc5ccccc5)cc4)nn32)CC1 | enzyme activity, inhibitor | 1 µM | inhibition | 16%
COc1ccc2[nH]c3c4[nH]c5ccc(OC)cc5c4c4c(c3c2c1)C(=O)NC4=O | binding | 1 µM | remaining binding | 100%
C1=C/COCc2cc(ccc2OCCN2CCCC2)Nc2nccc(n2)-c2cccc(c2)COC/1 | binding | 0.1 µM | remaining binding | 20%
CC#CC(=O)N1CCC[C@H]1c1nc(-c2ccc(C(=O)Nc3ccccn3)cc2)c2c(N)nccn12 | enzyme activity, inhibitor | 1 µM | inhibition | 12%
C[C@]1(O)CCCN(c2nc(Nc3ccc(S(=O)(=O)N[C@H]4CC[C@H](CN5CCN(c6ccc(C7CCC(=O)NC7=O)cc6F)CC5)CC4)cc3F)ncc2C(F)(F)F)C1 (stereo partly shown) | binding, competition with immobilised ligand | 1 µM | remaining binding | 94%
COc1ccc2oc(-c3ccc4nc(N)oc4c3)c/c(=N\c3ccccc3NC(=O)CCN)c2c1 | binding | 1 µM | remaining binding | 95%
CN1CCN(C(=O)c2ccc(NC(=O)Nc3ccc(N(C)c4ccnc(Nc5ccc(CS(C)(=O)=O)cc5)n4)cc3)cc2)CC1 | binding | 1 µM | remaining binding | 9.3%
CCCCC(=O)Nc1ccc(-c2ccc3ncn(CCC)c(=O)c3c2)cn1 | binding, competition with immobilised ligand | 0.5 µM | remaining binding | 100%
CC(C)S(=O)(=O)c1ccc2nccc(Nc3ccc4sc(C5CCCC5)nc4c3)c2c1 | enzyme activity, inhibitor | 1 µM | activity vs control | 104%
